Experimental findings from ChEMBL document CHEMBL4251598, “Development of novel bis-pyrazole derivatives as antitumor agents with potent apoptosis induction effects and DNA damage” (Eur J Med Chem, 2018) are described below.

Calls of active or inactive are those of the source.

As a reminder, the inhibition is the relative decrease from the control value, in per cent.

The nature of series [1]: Acute toxicity in ICR mouse assessed as survival at 312.5 mg/kg, ip measured on day 14. It is filed as organism-based. The settings on record: in vivo. The method, boiled down:
(§1)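 Female ICR mice, 10 per group, single intraperitoneal injection at 488.3, 390.6, 312.5, 250 or 200 mg/kg, or vehicle control. Survival, eating, drinking, body weight and activity were monitored for up to 14 days after dosing. MTD was defined as the highest dose giving no drug-related moribund state or death, with temporary body-weight loss within 20%. LD50 was calculated from mortality.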

Series [2] deals with SMMC-7721. As to the kind of experiment: Induction of apoptosis in human SMMC7721 cells assessed as reduction in Bcl2 expression after 72 hrs by Western blot analysis. It counts as functional, cell-based. An outline of the steps: (§2)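 Sub-confluent SMMC-7721 cells treated with vehicle, compound or ADM at indicated concentrations for 72 h. Lysed on ice in NP-40/deoxycholate/SDS buffer with PMSF and leupeptin. Up to 50 µg protein run on SDS-PAGE, transferred to PVDF and probed with specific antibodies; ECL detection. Bands quantified by densitometry relative to β-actin, mean ± SD of three experiments.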
For orientation: Immunoblotting shows a protein as a band on a membrane.

The subject of series [3] is SMMC-7721. The series is described as follows: Potency index, ratio of ADM IC50 to compound IC50 for human SMMC7721 cells. It is filed as functional.
The subject of series [4] is SMMC-7721. The series is described as follows: Induction of apoptosis in human SMMC7721 cells assessed as increase in cleaved PARP expression at 0.2 to 3.2 uM after 72 hrs by Western blot analysis relative to control. It counts as functional, cell-based. An outline of the steps:
as §2

Series [5] has as its system SMMC-7721. The series is described as follows: Induction of apoptosis in human SMMC7721 cells assessed as apoptotic cells at 3.2 uM after 72 hrs by FITC-Annexin-V/7AAD/propidium iodide staining based flow cytometry relative to control. It is filed as functional. The method, boiled down:
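SMMC-7721 cells cultured overnight, then treated in triplicate with 0.2, 0.8 or 3.2 μM, vehicle, or ADM (3.2 μM) for 72 h. Stained with annexin V and PI (methods section: APC-annexin V/7-AAD) for 15 min at room temperature. Mean ± SD of three independent experiments.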
(In flow cytometry, cells or beads pass a laser one at a time.)

The next series relates to L02. The series is described as follows: Cytotoxicity against human LO2 cells assessed as reduction in cell survival at 0.2 to 5 uM after 72 hrs by MTT assay. It is filed as cell-based. The settings on record: l02, 72 h. An outline of the steps: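 LO2 normal liver cells in DMEM with 10% FBS, plated at 10^4 cells/mL, adhered overnight. Exposed to graded concentrations for 72 h alongside SMMC-7721. MTT added for the last 4 h, formazan dissolved in DMSO, A570 read. Percent inhibition, mean ± SD of three independent experiments.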

The subject of series [6] is SMMC-7721. The series is described as follows: Antitumor activity against human SMMC7721 cells xenografted in BALB/c mouse assessed as tumor growth inhibition at 15 mg/kg, ip measured after 19 days relative to control. It is filed as functional. The settings on record: SMMC-7721, ip, 456 h, read-out: TGI. An outline of the steps:
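Female BALB/c nude mice, 5-6 weeks old, inoculated subcutaneously with 10^6 SMMC-7721 cells. At 50-100 mm³ tumours, mice were randomized to ip compound (15 or 30 mg/kg), ADM (15 mg/kg) or vehicle, n = 6 per group. Caliper volume ½(L×W²) measured every 3 days to day 19, with body weight monitored. Tumours excised and weighed at the end.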

Series [7] deals with SMMC-7721. The series is described as follows: Induction of apoptosis in human SMMC7721 cells assessed as increase in Bax expression after 72 hrs by Western blot analysis. It counts as functional, cell-based. An outline of the steps: as §2
Series [8] addresses Cellular tumor antigen p53 (Homo sapiens) (UniProt P04637). The series is described as follows: Induction of p53 phosphorylation at Ser15 in human SMMC7721 cells after 72 hrs by Western blot analysis. It counts as cell-based. An outline of the steps: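 SMMC-7721 cells treated with vehicle, compound at 0.2, 0.8 or 3.2 μM, or ADM for 72 h. Lysates immunoblotted for H2AX pS139, p-p53 (Ser15), total p53 and β-actin, with ECL detection. Signals quantified by densitometry relative to β-actin, mean ± SD of three experiments.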

Series [9] in a line: Acute toxicity in ICR mouse assessed as survival at 250 mg/kg, ip measured on day 14. The settings on record: in vivo. It counts as organism-based. The method, boiled down:
as §1

Series [10] concerns SMMC-7721. As to the kind of experiment: Antiproliferative activity against human SMMC7721 cells assessed as inhibition of cell proliferation at 25 uM after 72 hrs by MTT assay relative to control. It counts as functional. The settings on record: SMMC-7721, 72 h. An outline of the steps:
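Cells in DMEM with 10% FBS, plated at 10^4 cells/mL, adhered overnight. Treated at 25 μM for 72 h. MTT added for the last 4 h, formazan dissolved in DMSO, A570 read. Inhibition expressed as percent of untreated. Mean + SD from three separate measurements.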
For orientation: Tetrazolium assays rely on reduction of a dye to a coloured formazan, in cell work by metabolically active cells.

For series [11], the system named is Mus musculus. The series is described as follows: Acute toxicity in ICR mouse assessed as mouse mortality level at 200 to 250 mg/kg, ip measured on day 4 post dose. It is filed as organism-based. To be noted: in vivo. An outline of the steps: as §1
The test system of series [12] is Mus musculus. As to the kind of experiment: Acute toxicity in ICR mouse assessed as mouse mortality level at 200 to 488.3 mg/kg, ip measured at 1 to 4 hrs post dose. It counts as organism-based. The settings on record: in vivo. The method, boiled down:
as §1

Chain of Cellular tumor antigen p53 (Homo sapiens) (P04637 whole entry, looked up): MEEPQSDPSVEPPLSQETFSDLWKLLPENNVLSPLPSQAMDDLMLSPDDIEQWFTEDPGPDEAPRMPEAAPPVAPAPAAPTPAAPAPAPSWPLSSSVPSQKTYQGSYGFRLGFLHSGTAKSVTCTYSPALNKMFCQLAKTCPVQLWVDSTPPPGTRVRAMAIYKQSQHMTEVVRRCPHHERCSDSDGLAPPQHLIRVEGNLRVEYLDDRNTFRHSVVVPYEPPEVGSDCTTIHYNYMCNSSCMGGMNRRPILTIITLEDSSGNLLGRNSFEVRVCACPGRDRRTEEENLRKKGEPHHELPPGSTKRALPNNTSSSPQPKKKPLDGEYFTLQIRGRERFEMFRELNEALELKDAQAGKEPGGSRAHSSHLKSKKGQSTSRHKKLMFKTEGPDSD

Regarding `COc1ccc(Oc2c(/C=N\OCc3c(Cl)c(-c4ccc(Cl)cc4)nn3C)c(C)nn2C)cc1`, the values for the survival at 14 day in series [1] and in [9] were 60% and 70%, respectively. Further, the Activity entry in the series on SMMC-7721 [2] is “Dose-dependent effect”; in the series on SMMC-7721 [5], 63.2%; with L02, “Non-Toxic”; in the series with SMMC-7721 [7], “Dose-dependent effect”; in series [8] it was “Dose-dependent effect”; in the series with Mus musculus [11], “Non-Toxic”. Moreover, in the series on Mus musculus [12], the Activity result was “Non-Toxic”. In addition, in the series with SMMC-7721 [3], the “Ratio IC50” value is on record as 2 - 3. Moreover, the outcome in the series on SMMC-7721 [4] was Active. The inhibition in vivo at 15 mg/kg in the series on SMMC-7721 [6] worked out at 44%. The inhibition at 25 µM in the series with SMMC-7721 [10] is 80%.
